Experimental data taken from paper PMC11628833 (Acta Pharmaceutica Sinica. B, 2024).

Experiments:
human TLR7 = target: T1, human TLR7 (Homo sapiens, UniProt Q9NYK1); experiment: SEAP reporter assay in HEK-Blue hTLR7 cells; type: cell-based
T1 sequence (Q9NYK1 27-1049): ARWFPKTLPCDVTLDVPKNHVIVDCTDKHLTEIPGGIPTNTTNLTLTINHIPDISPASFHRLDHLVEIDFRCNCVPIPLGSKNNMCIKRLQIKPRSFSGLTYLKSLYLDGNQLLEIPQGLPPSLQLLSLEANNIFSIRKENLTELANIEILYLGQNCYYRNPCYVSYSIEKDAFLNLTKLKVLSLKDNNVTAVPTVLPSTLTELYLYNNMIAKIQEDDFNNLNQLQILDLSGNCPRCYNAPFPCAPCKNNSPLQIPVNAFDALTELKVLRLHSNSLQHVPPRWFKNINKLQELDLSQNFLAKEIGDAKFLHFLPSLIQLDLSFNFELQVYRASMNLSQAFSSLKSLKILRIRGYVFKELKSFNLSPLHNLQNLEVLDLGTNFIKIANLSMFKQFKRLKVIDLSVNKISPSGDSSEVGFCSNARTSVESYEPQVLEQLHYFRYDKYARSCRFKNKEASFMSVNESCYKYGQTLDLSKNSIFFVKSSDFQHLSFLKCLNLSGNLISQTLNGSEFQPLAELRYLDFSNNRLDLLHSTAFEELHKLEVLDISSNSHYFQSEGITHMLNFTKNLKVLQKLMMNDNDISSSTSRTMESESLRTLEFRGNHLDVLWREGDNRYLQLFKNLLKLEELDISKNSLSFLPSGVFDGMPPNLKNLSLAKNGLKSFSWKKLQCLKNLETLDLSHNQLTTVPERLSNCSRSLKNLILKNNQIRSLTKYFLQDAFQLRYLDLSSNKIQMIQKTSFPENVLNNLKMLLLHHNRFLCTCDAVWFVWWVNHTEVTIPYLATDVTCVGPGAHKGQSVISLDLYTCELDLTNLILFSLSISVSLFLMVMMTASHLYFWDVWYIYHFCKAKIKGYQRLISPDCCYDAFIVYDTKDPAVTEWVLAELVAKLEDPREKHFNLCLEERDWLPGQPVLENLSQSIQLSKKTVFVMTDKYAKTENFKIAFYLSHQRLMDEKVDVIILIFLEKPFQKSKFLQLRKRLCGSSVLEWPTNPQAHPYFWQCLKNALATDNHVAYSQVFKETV
Outline: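 HEK-Blue hTLR7 cells (stable human TLR7 with SEAP reporter) were plated at 5 × 10^5 cells/mL in DMEM with 10% heat-inactivated FBS. They were treated with R848 and varying test compound concentrations at 37 °C for 20–24 h. Medium was mixed with QUANTI-Blue, incubated at 37 °C for about 30 min, and read at 620 nm. R848-only = 100% activation; untreated = 0%.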

hTLR8 = target: T2, hTLR8 (Homo sapiens, UniProt Q9NR97); experiment: SEAP reporter assay in HEK-Blue hTLR8 cells; type: cell-based
T2 sequence (Q9NR97 27-1041): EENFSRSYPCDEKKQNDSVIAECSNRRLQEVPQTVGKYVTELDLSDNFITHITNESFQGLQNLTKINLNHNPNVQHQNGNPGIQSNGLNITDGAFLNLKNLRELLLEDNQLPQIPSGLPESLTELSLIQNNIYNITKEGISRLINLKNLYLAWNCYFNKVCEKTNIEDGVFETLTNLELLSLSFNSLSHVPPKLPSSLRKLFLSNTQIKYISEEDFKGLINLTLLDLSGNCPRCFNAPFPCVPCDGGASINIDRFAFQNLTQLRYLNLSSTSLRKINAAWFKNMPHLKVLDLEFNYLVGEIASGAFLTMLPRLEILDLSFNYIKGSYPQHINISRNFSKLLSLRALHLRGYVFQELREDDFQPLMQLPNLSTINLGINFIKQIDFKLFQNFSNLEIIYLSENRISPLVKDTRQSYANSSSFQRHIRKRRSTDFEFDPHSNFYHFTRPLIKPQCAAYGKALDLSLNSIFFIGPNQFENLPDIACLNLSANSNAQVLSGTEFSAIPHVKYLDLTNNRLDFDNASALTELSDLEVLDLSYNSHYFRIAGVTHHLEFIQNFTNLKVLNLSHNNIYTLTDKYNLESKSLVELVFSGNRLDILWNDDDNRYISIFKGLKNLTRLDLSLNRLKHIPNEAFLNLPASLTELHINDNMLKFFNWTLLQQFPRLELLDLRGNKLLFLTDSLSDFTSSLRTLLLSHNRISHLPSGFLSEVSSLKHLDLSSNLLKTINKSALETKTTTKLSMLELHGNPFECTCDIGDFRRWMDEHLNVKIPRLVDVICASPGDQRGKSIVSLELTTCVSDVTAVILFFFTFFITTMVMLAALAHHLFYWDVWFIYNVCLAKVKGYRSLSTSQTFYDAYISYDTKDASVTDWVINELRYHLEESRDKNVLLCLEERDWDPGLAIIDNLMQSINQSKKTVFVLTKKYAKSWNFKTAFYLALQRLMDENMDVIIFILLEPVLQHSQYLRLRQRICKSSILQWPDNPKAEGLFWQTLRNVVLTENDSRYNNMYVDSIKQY

MRL/lpr mice = MRL/lpr mice SLE model; type: in vivo, mouse; conditions: female MRL/lpr mice, S14 50 mg/kg oral once daily; vs placebo
Outline: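 Mice were 14-week-old female MRL/lpr, randomized by body weight, n = 12/group, treated 4 weeks. Oral test compound in 10% w/v PEG-400/1,3-propanediol/water (55:20:25): 100 mg/kg twice daily, or a second compound at 50 mg/kg once daily. Controls: hydroxychloroquine 100 mg/kg daily in saline; saline placebo. Weekly: survival, body weight, skin lesions, and fundus-vein plasma for ANA/anti-dsDNA ELISA. Endpoint: spleen weight and H&E kidney histology.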

[1] = system: IL-8 mRNA (TLR7 downstream); experiment: RT-PCR analysis of IL-8 mRNA in R848 treated HEK-Blue TLR7 cells; type: cell-based, human; conditions: 2 μg/mL R848 treated HEK-Blue TLR7 cells
Outline: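 HEK-Blue TLR7 cells were seeded at 1 × 10^6 cells/well for 24 h, then switched to serum-free medium. They were treated ± R848 with various test compound concentrations for 16 h at 37 °C. IL-8 mRNA was quantified by RT-PCR using the ΔΔCt method, with GAPDH as reference and normalization to untreated cells.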

[2] = target: T3, TLR7 extracellular domain (Macaca mulatta, UniProt B3Y653, N167Q/N389Q/N488Q/N799Q, form not given); experiment: ITC titration to TLR7 recombinant protein; type: binding, Monkey (Macaca mulatta)
T3 sequence (B3Y653 27-839 N167Q/N389Q/N488Q/N799Q): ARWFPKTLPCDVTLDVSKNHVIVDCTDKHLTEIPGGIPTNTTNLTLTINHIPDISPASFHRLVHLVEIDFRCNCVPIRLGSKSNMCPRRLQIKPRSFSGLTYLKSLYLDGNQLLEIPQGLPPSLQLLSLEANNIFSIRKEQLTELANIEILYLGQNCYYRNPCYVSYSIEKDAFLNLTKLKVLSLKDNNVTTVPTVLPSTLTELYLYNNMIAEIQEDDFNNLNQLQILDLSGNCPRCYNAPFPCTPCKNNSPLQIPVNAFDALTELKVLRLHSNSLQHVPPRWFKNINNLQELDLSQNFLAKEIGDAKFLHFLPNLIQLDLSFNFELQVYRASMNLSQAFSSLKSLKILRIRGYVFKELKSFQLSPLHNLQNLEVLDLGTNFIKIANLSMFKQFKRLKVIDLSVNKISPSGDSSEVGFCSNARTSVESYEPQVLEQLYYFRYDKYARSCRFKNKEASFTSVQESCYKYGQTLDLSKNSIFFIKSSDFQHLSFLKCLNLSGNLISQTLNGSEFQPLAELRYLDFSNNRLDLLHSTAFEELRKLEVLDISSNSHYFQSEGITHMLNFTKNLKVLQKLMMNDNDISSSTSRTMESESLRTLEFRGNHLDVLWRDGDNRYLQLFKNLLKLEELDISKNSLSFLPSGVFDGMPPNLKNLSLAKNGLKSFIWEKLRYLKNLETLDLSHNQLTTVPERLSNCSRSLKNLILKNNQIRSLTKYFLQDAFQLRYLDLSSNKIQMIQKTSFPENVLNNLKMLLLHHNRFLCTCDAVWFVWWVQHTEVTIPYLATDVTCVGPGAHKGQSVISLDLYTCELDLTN
Outline: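 Titrations used the same purified rhesus TLR7 ectodomain, at 298 K in citrate/NaOH pH 4.8, 150 mmol/L NaCl. Syringe held 1 mmol/L test compound or loxoribine; cell held TLR7, with or without the other ligand pre-added. Each run was one small injection followed by 18 injections at 180 s intervals. Kd and ΔH obtained by single-site binding model fitting.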

[3] = 1 mmol/L loxoribine into 50 μmol/L TLR7, absence of TH-407b

`O=[N+]([O-])c1ccc(-c2ccc(CO)cc2)c2cccnc12` [Compound S16] was tested, and the IC50 (human TLR7) was 0.66 ± 0.13 µM and the IC50 (hTLR8) was 1.3 ± 0.03 µM.

In the case of `O=C(c1cccs1)N1CCN(c2ccc([N+](=O)[O-])c3ncccc23)CC1` [Compound S12], the IC50 (human TLR7) is reported as 2.12 ± 0.58 µM and the IC50 (hTLR8) is reported as 0.06 ± 0.03 µM.

In the case of `O=C(c1ccncc1)N1CCN(c2ccc([N+](=O)[O-])c3ncccc23)CC1` [Compound S14], the IC50 (human TLR7) is reported as 3 ± 0.37 µM, the IC50 (hTLR8) is reported as 0.06 ± 0.01 µM and the “ANA and anti-ds-DNA antibody levels” value (MRL/lpr mice) is reported as “no significant alterations”. The glomerular diameter (MRL/lpr mice) was “no significant alterations”, the skin lesion severity (MRL/lpr mice) was “no significant alterations” and the spleen index (MRL/lpr mice) was “no significant alterations”. The survival rate (MRL/lpr mice) was “notably lower than the placebo group”.

Compound `O=C(c1ccc(F)cc1)N1CCN(c2ccc([N+](=O)[O-])c3ncccc23)CC1` [Compound S7] has an IC50 (human TLR7) of 1.15 ± 0.16 µM and an IC50 (hTLR8) of 0.1 ± 0.05 µM.

Work on `O=C(c1ccc(Br)cc1)N1CCN(c2ccc([N+](=O)[O-])c3ncccc23)CC1` [Compound S8] yielded an IC50 (human TLR7) of 0.97 ± 1.23 µM and an IC50 (hTLR8) of 0.14 ± 0.17 µM.

With `COc1ccc(C(=O)N2CCN(c3ccc(N)c4ncccc34)CC2)cc1` [Compound S21] the IC50 (hTLR8) was 0.82 ± 0.04 µM.

`O=C(c1ccco1)N1CCN(c2ccc([N+](=O)[O-])c3ncccc23)CC1` [Compound S13] gave an IC50 (human TLR7) of 0.53 ± 0.11 µM and an IC50 (hTLR8) of 0.1 ± 0.01 µM.

For `COc1ccc(C(=O)N2CCN(c3ccc([N+](=O)[O-])c4ncccc34)CC2)cc1` [Compound S4], the IC50 (human TLR7) was 0.53 ± 0.09 µM and the IC50 (hTLR8) was 0.07 ± 0.01 µM.

`COc1ccc(C(=O)N2CCN(c3ccc([N+](=O)[O-])c4cccnc34)CC2)cc1` [Compound S24] was tested, and the “IL-8 mRNA level” value [1] was “inactive”.

With `COc1ccc(C(=O)N2CCN(c3ccc([N+](=O)[O-])c4ncccc34)CC2)c(OC)c1` [Compound S11] the IC50 (human TLR7) was 0.41 ± 0.33 µM and the IC50 (hTLR8) was 0.06 ± 0.03 µM.

With `C=CCn1c(=O)n([C@@H]2O[C@H](CO)[C@@H](O)[C@H]2O)c2nc(N)[nH]c(=O)c21` [loxoribine] the Kd [2, 3] was 4.4 µM, the ΔH [2, 3] was -5.828 kcal/mol and the “heat change upon titration” value ([2]; loxoribine into TLR7 in the presence of pre-mixed 500 μmol/L TH-407b) was “completely obliterated”.

`O=C(c1ccccc1)N1CCN(c2ccc([N+](=O)[O-])c3ncccc23)CC1` [Compound S6] gave an IC50 (human TLR7) of 1.07 ± 0.42 µM and an IC50 (hTLR8) of 0.1 ± 0.07 µM.

With `O=C(c1ccc([N+](=O)[O-])cc1)N1CCN(c2ccc([N+](=O)[O-])c3ncccc23)CC1` [Compound S5] the IC50 (human TLR7) was 0.64 ± 0.21 µM and the IC50 (hTLR8) was 0.15 ± 0.04 µM.

In the case of `O=[N+]([O-])c1ccc(-c2ccc(O)cc2)c2cccnc12` [Compound S15], the IC50 (human TLR7) is reported as 0.02 ± 0.01 µM and the IC50 (hTLR8) is reported as 0.02 ± 0.01 µM.

In the case of `Cc1ccc(C(=O)N2CCN(c3ccc([N+](=O)[O-])c4ncccc34)CC2)cc1` [Compound S2], the IC50 (human TLR7) is reported as 0.86 ± 0.39 µM and the IC50 (hTLR8) is reported as 0.11 ± 0.04 µM.

`COc1ccccc1C(=O)N1CCN(c2ccc([N+](=O)[O-])c3ncccc23)CC1` [Compound S10] showed an IC50 (human TLR7) of 3.06 ± 2.72 µM and an IC50 (hTLR8) of 0.06 ± 0.01 µM.

`COc1cccc(C(=O)N2CCN(c3ccc([N+](=O)[O-])c4ncccc34)CC2)c1` [Compound S9] showed an IC50 (human TLR7) of 1.28 ± 1.05 µM and an IC50 (hTLR8) of 0.08 ± 0.03 µM.
